ChEMBL document CHEMBL4425160, “DABCO-catalyzed one-pot three component synthesis of dihydropyrano[3,2-c]chromene substituted quinazolines and their evaluation towards anticancer activity” (Bioorg Med Chem Lett, 2016)

Tests used:
MDA-MB-231 [1] = assay: Cytotoxicity against human MDA-MB-231 cells assessed as cell growth inhibition after 48 hrs by MTT assay; format: functional, cell-based; settings: MDA-MB-231, 48 h
Summary of the method: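 Cells counted by trypan blue exclusion, seeded at 1×10^4 per well in DMEM with 10% FBS, and left 24 h. They were then exposed to a concentration series for 48 h at 37°C. Serum-free medium with MTT was added for 4 h, formazan was dissolved in DMSO, and A570 was read minus A690. IC50 was read from the 50% viability point versus DMSO+DMEM controls.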

MDA-MB-231 [2] = assay: Cytotoxicity against human MDA-MB-231 cells assessed as cell growth inhibition at 50 uM after 48 hrs by MTT assay; format: functional; settings: MDA-MB-231, 48 h, read-out: GI
Summary of the method: (§1)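 MTT growth assay. 1×10^4 cells were seeded in DMEM with 10% FBS and incubated 24 h. Each compound was then applied at the stated single concentration for 48 h at 37°C, followed by MTT for 4 h. Formazan was solubilized in DMSO and absorbance read at 570 nm with 690 nm background subtraction. Inhibition is relative to control cells given DMSO+DMEM.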

MDA-MB-231 [3] = assay: Cytotoxicity against human MDA-MB-231 cells assessed as cell growth inhibition at 100 uM after 48 hrs by MTT assay; format: functional; settings: MDA-MB-231, 48 h, read-out: GI; summary of the method: as §1

| SMILES | IC50 (MDA-MB-231 [1]) | inhibition of growth at 50 µM (MDA-MB-231 [2]) | inhibition of growth at 100 µM (MDA-MB-231 [3]) |
| --- | --- | --- | --- |
| CCOC(=O)C1=C(N)Oc2c(c(=O)oc3c(Br)cc(Cl)cc23)C1c1nc(OCc2ccccc2)c2ccccc2n1 (centres undefined) | 28.3 µM | 80% | > 95% |
| CCOC(=O)C1=C(N)Oc2c(c(=O)oc3ccccc23)C1c1nc(OCc2ccccc2)c2ccccc2n1 (centres undefined) | > 100 µM |  |  |
| CCOC(=O)C1=C(N)Oc2c(c(=O)oc3c(Cl)cc(Cl)cc23)C1c1nc(OCc2ccccc2)c2ccccc2n1 (centres undefined) | > 100 µM |  |  |
| CCOC(=O)C1=C(N)Oc2c(c(=O)oc3ccc(F)cc23)C1c1nc(OCc2ccccc2)c2ccccc2n1 (centres undefined) | > 100 µM |  |  |
| CCOC(=O)C1=C(N)Oc2c(c(=O)oc3cc(C)c(C)cc23)C1c1nc(OCc2ccccc2)c2ccccc2n1 (centres undefined) | > 100 µM |  |  |
| CCOC(=O)C1=C(N)Oc2c(c(=O)oc3cc(OC)c(Cl)cc23)C1c1nc(OCc2ccccc2)c2ccccc2n1 (centres undefined) | > 100 µM |  |  |
| CCOC(=O)C1=C(N)Oc2c(c(=O)oc3cc(OC)ccc23)C1c1nc(OCc2ccccc2)c2ccccc2n1 (centres undefined) | > 100 µM |  |  |
